Only some compounds are listed: those with a hit (about 1.2% of all), similar ones and a draw of the others.
CAL PDZ FP-1: untagged CAL PDZ binding inhibitors, primary screen, biochemical, fluorescence polarization, HTS. Golgi-associated PDZ and coiled-coil motif-containing protein (Homo sapiens), Q9HD26. AID 602252, 2012. purified CAL PDZ, TMR-peptide fluorescence polarization, 1 h. inhibition, % at 24.9 µM. actives 0.92% (n = 300,000);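 active = mean inhibition of at least 30% with at least half of replicates also reaching 30%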
ARNT TACC3 PPI: disruptors of ARNT/TACC3 protein interaction, primary screen, biochemical, AlphaScreen, single concentration | Transforming acidic coiled-coil-containing protein 3 (Homo sapiens), Q9Y6A5 | AlphaScreen His-ARNT PAS-B/GST-TACC3 binding, luminescence; TACC3 fragment carries E629A point mutation | inhibition, % at 9.99 µM | actives 0.66% (n = 390,000) | AID 623870, 2012;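 active = mean inhibition of replicates at least 50% and at least half of replicates each reaching 50%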
CAL PDZ FP-2: CAL PDZ peptide-binding inhibitors, primary screen, biochemical, fluorescence polarization, Cer-tagged CAL PDZ, HTS. Golgi-associated PDZ and coiled-coil motif-containing protein (Homo sapiens), Q9HD26. purified CAL PDZ, TMR-peptide fluorescence polarization, 1 h. inhibition, % at 20 µM. actives 0.02% (n = 330,000). AID 504414, 2011;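 active = highest replicate inhibition of at least 40%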
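Material – purified CerCALP PDZ construct · Detection – FP readout, S and P plane fluorescence · Measure – percent inhibition from loss of millipolarization · Controls – unlabelled peptide for full inhibition, DMSO wells as neutral · Probe or stimulus – TMR-labelled reporter peptide T*-PRC34 bound in PDZ groove · Times – 1 h at RT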
Numbers stand for hits; 0 = inactive; - = no result given.

SMILES	CAL PDZ FP-1	ARNT TACC3 PPI	CAL PDZ FP-2
CCN(CC)S(=O)(=O)c1ccc(NC(=S)NC(=O)C2CCC2)cc1	54.4	0	0
COCC(=O)Nc1ccc2c(c1)C(=O)N(C)C[C@@H](OC)[C@H](C)CN(C(=O)c1ccncc1)[C@H](C)CO2	-	0	-
COc1cc2ccccc2nn1	0	0	0
O=C(CN1CCN(CC(=O)Nc2cccc(F)c2)CC1)Nc1ccc(-c2ccccc2)cc1	58.3	0	0
CCC(C)c1c(NS(=O)(=O)c2ccc(C)cc2)o[nH]c1=O (stereo not given)	-	0	0
Cc1noc(NS(=O)(=O)c2ccc(NC(=O)CSc3nnc4c(n3)[nH]c3ccccc34)cc2)c1C	0	70.6	0
COc1ccc(/C=N/NC(=O)c2ccc3nc[nH]c3c2)c(OC)c1	0	-	0
Cc1c(NS(=O)(=O)c2cc(C(=O)NCc3cccc(Cl)c3)ccc2Cl)c(=O)n(-c2ccccc2)n1C	0	0	0
COc1ccccc1C#Cc1cnc2c(c1)C(=O)N([C@@H](C)CO)C[C@H](C)[C@@H](CN(C)C)O2	-	0	-
COc1ccc(NC(C)=O)cc1NC(=O)C1CCCN1C(=O)c1cccs1 (stereo not given)	48	0	0
CCNC(=O)/C(C#N)=C/c1c(N2CCN(C)CC2)nc2c(C)cccn2c1=O	43	0	0
Cc1c(NC(=S)N/N=C\c2ccccc2O)c(=O)n(-c2ccccc2)n1C	0	66.4	0
COc1ccc(-c2c(C)nn3c(NC4CCCC4)cc(C)nc23)cc1OC	0	0	0
C[C@@H]1CN([C@H](C)CO)C(=O)c2cc(NS(=O)(=O)c3cccs3)ccc2O[C@H]1CN(C)C	-	0	-
C#CCOc1ccc(Br)cc1C(c1c(C)[nH][nH]c1=O)c1c(C)[nH][nH]c1=O	0	0	0
CCOc1ccc(OCCNC(=O)c2oc3ccccc3c2COC)cc1	0	0	0
CCNC(=O)C[C@@H]1CC[C@H]2[C@H](COc3ccc(NC(=O)Nc4cccc(Cl)c4)cc3C(=O)N2C)O1	-	0	-
C[C@@H]1CN([C@H](C)CO)C(=O)Cc2cc(NC(=O)CCCCCC(=O)Nc3ccccc3N)ccc2O[C@@H]1CN(C)C(=O)Nc1ccc2c(c1)OCO2	-	0	-
N#CCc1nn(-c2ccc(Cl)cc2)c(N)c1C#N	0	0	0
Cn1c(=O)c2c(nc(N/N=C/c3ccco3)n2C)n(C)c1=O	0	0	0
COc1ccc(NC(=O)c2noc3c2CCC3)cc1	0	0	-
Cc1cc(C)nc(NC(=S)Nc2cccc(F)c2)c1	65.0	0	0
C[C@@H]1CN([C@H](C)CO)S(=O)(=O)c2ccc(C#Cc3ccncc3)cc2O[C@H]1CN(C)C(=O)C1CCOCC1	-	0	-
NS(=O)(=O)c1ccc(NC(=O)c2cccc(Cl)c2)cc1	39	0	0
COc1cc(C(=O)Nc2cccc(C(C)=O)c2)cc(OC)c1OC	-	0	0
SMILES	CAL PDZ FP-1	ARNT TACC3 PPI	CAL PDZ FP-2
O=C(CCN1CCOCC1)Nc1cc(C(=O)Nc2ccc(Cl)cc2)ccc1N1CC2CC(C1)c1cccc(=O)n1C2 (stereo not given)	62.3	0	0
CC(C)NC(=O)Nc1ccc2c(c1)C(=O)N([C@@H](C)CO)C[C@@H](C)[C@H](CN(C)Cc1ccc(C(F)(F)F)cc1)O2	-	0	-
CN1C(=O)c2cc(NC(=O)c3ccccc3)ccc2OC[C@@H]2O[C@H](CC(=O)NC3CCCC3)CC[C@@H]21	-	0	-
Cc1ccc(S(=O)(=O)Nc2ccc3c(c2)C(=O)N([C@H](C)CO)C[C@H](C)[C@@H](CN(C)Cc2ccc4c(c2)OCO4)OCCCC[C@H](C)O3)cc1	-	0	-
Cc1ccc(S(=O)(=O)Nc2ccc3c(c2)CC(=O)N([C@@H](C)CO)C[C@H](C)[C@H](CN(C)S(=O)(=O)c2ccc(C)cc2)O3)cc1	-	0	-
COc1ccc(OC)c(NC(=O)c2ccc3c(c2)OCO3)c1	0	0	0
COc1cccc(-c2ccc3c(c2)O[C@H](CN(C)C(=O)c2ccccc2F)[C@H](C)CN([C@@H](C)CO)S3(=O)=O)c1	-	0	-
OC[C@@H]1[C@H](c2ccc(C3=CCCCC3)cc2)[C@@H]2CN(CCC(F)(F)F)CCCCN12	-	0	-
CCNC(=S)NNC(=O)c1cccn(Cc2ccc(Cl)cc2)c1=O	0	44	0
O=C(Nc1ccc(Nc2ccccc2)cc1)c1cc([N+](=O)[O-])ccc1Cl	46.3	0	0
CCCCn1c(SCC(=O)N(CC)C2CCS(=O)(=O)C2)nc2cc(S(N)(=O)=O)ccc21 (stereo not given)	0	0	0
CN(c1ccc(OCC(=O)OCC(=O)Nc2ccc([N+](=O)[O-])cc2)cc1)S(=O)(=O)c1cccs1	95	0	0
CCC(=O)N[C@@H]1C=C[C@@H](CC(=O)OC)O[C@@H]1CO	-	0	-
NS(=O)(=O)c1ccc2nc(NC(=O)c3ccc4ncsc4c3)sc2c1	0	0	0
O=[N+]([O-])c1ccc(CP(=O)(c2ccccc2)c2ccccc2)cc1	0	0	0
CCc1ccc2nc3n[nH]c(N)c3cc2c1	0	0	0
Cc1ccc2nc(N3CCN(Cc4nnnn4C4CCCC4)CC3)c(C#N)cc2c1	55.2	0	0
CCc1nnc(NC(=O)CN2CCN(Cc3ccccc3C)CC2)s1	0	0	0
Cc1noc(C)c1NC(=O)N(C)C[C@H]1Oc2c(NC(=O)Nc3ccc(F)cc3)cccc2C(=O)N([C@H](C)CO)C[C@@H]1C	-	0	-
CCC(c1nnc(SCC(=O)Nc2cc(C)on2)o1)N(C)C (stereo not given)	-	75.5	0
CCS(=O)(=O)c1nc(S(=O)(=O)c2ccc(Cl)cc2)c(NCCCN2CCCC2=O)s1	0	0	0
O=C(c1cc2ccccc2oc1=O)N(Cc1ccccc1)CC1CCCO1 (stereo not given)	0	0	0
O=C(NC1CCCN(Cc2ccc(Cl)cc2)C1)c1cccc(N2CCCC2=O)c1 (stereo not given)	0	0	139.3
Cc1ccccc1NC(=O)CN1C(=O)CSc2ccccc21	38	0	0
Cc1cccc(C)c1NC(=O)Cn1nnnc1N	66	0	0
SMILES	CAL PDZ FP-1	ARNT TACC3 PPI	CAL PDZ FP-2
C[C@@H]1CCCCO[C@@H](CN(C)CC2CC2)[C@H](C)CN([C@@H](C)CO)C(=O)c2cc(NS(=O)(=O)c3ccccc3)ccc2O1	-	0	-
CO[C@H]1CN(C)C(=O)c2cc(NS(=O)(=O)CC(F)(F)F)ccc2OC[C@@H](C)N(Cc2ccccn2)C[C@@H]1C	-	0	-
CCOc1cccc(C2C(C#N)=C(N)Oc3cc(C)[nH]c(=O)c32)c1OCC (stereo not given)	0	0	0
COc1ccc(NC(=O)NC2(C)CCS(=O)(=O)C2)cc1 (stereo not given)	63	0	0
c1ccc2c(NC3=NCCCCS3)cccc2c1	33.8	0	-
COc1ccc(NC(=O)Nc2cccc3c2O[C@@H](CN(C)S(=O)(=O)c2ccc(Cl)cc2)[C@H](C)CN([C@H](C)CO)C3=O)cc1	-	0	-
O=C(C[C@H]1C=C[C@@H](NC(=O)NC2CCCCC2)[C@H](CO)O1)NCc1ccc(F)cc1	-	0	-
O=C(Nc1ccc(F)cc1)Nc1ccc2c(c1)[C@@H]1C[C@H](CC(=O)N3CCOCC3)O[C@@H](CO)[C@@H]1O2	-	0	-
O=C(O)c1cccc(Cn2c(Cl)c(/C=N/NC(=O)c3cc4ccccc4cc3O)sc2=O)c1	47	0	-
C[C@H](CO)N1C[C@H](C)[C@@H](CN(C)Cc2ccc(C(F)(F)F)cc2)OCCCC[C@H](C)Oc2ccc(NC(=O)Cc3ccccc3)cc2C1=O	-	0	-
Cc1noc(C)c1NC(=O)N(C)C[C@H]1Oc2ccc(NC(=O)Nc3ccc(C(F)(F)F)cc3)cc2CC(=O)N([C@H](C)CO)C[C@@H]1C	-	0	-
